Experimental data pooled from the literature.
Each line is one published result; the experiments were not run side by side.
Target: Dual specificity tyrosine-phosphorylation-regulated kinase 3 (DYRK3, Homo sapiens, UniProt O43781)
Residues used in one study (O43781 1-588): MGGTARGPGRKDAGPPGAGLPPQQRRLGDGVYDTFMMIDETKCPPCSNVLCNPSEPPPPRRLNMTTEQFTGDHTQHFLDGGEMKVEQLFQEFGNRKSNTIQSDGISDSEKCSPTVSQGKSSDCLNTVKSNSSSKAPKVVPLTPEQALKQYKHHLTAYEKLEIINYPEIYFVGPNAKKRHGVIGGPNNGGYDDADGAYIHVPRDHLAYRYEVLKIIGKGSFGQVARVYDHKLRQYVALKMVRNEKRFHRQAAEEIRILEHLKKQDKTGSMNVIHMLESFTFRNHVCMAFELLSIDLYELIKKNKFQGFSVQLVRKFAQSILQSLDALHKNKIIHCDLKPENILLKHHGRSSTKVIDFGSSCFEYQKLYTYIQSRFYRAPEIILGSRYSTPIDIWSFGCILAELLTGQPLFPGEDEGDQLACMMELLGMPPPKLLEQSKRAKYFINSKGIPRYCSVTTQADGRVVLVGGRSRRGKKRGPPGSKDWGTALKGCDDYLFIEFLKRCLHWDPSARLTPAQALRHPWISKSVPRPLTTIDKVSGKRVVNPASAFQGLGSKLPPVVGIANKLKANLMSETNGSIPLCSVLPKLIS

O=C(O)c1ccc2c(c1)nc(NCc1ccccc1)c1ccncc12 — remaining activity (enzyme activity, inhibitor, radiometric; 1 µM): 21%
COc1cc2ncnc(Nc3ccc(Oc4ccccc4)cc3C)c2cc1OC — inhibition (enzyme activity, inhibitor; 1 µM): 1%
Cn1cnc(Br)c1C1=CN(c2ncnc3[nH]cnc23)CCS1 — inhibition (enzyme activity, inhibitor, radiometric; 2 µM): 98%
CC/C(=N\NC(=O)NCc1cccc(O)c1)c1ccc(O)c(C)c1O — inhibition (enzyme activity, inhibitor; 0.1 µM): 1.6%
COc1cccc(CCNc2nc3cc(C(=O)O)ccc3c3cnccc23)c1 — remaining activity (enzyme activity, inhibitor, radiometric; 1 µM): 11%
Oc1cccc(-c2nc(N3CCOCC3)c3oc4ncccc4c3n2)c1 — remaining activity (enzyme activity, inhibitor; 10 µM): 64%
O=C(O)c1ccc2c(c1)nc(NCc1ccccc1)c1ncncc12 — remaining activity (enzyme activity, inhibitor, radiometric; 1 µM): 31%
N#CCCc1ccc2c(c1)-c1[nH]c3ccc([N+](=O)[O-])cc3c1CC(=O)N2 — remaining signal (cell-free assay; 0.5 µM): 97.6%
Cc1cc(NC(=O)c2cccc3cc(-c4cccc5[nH]nc(N)c45)ccc23)ccc1F — activity vs control (enzyme activity, inhibitor; 0.1 µM): 105%
O=C(O)c1ccc2c(c1)nc(NCCc1cccc(F)c1)c1ccncc12 — remaining activity (enzyme activity, inhibitor, radiometric; 1 µM): 7%
COc1cc(-c2cc(-c3ccc(N4CCNCC4)cc3)cnc2C)cc(OC)c1OC — inhibition (enzyme activity, inhibitor; 1 µM): 1%
O=C1NC(=O)c2cc(Nc3ccc(F)cc3)c(Nc3ccc(F)cc3)cc21 — remaining signal (cell-free assay; 0.5 µM): 97.1%
O=C(Nc1cnn(-c2csc(C(=O)NC3COC3)c2)c1)Nc1ccccc1Cl — remaining activity (enzyme activity, inhibitor; 5 µM): 93.3%
